Test results from ChEMBL document CHEMBL1124534, “Synthesis, mechanism of action, and biological evaluation of mitosenes” (1989).
Values after ≈ are worked out from the molar mass of the structure shown.

Legend:
[1] = test system: Mus musculus; assay: Percentage change in body weight [(day 6 - day 1)/ day 1] for antitumor activity against P388 Leukemia in CD2 mice at fractioned dose treatment of 1.5 mg/Kg; assay type: functional
How it was run: (§1)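 Mouse P388 leukemia model. Drugs were given intraperitoneally, either as a single injection or once daily for 9 consecutive days (fractioned schedule). Outcomes were median survival time in days, %T/C, and % body weight change.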

[2] = test system: Mus musculus; assay: Mean relative body weight change of treated / mean relative body weight change of control when compound (6 mg/kg/day) administered to inhibit growth of human tumor xenograft GXF 97 was reported at day 28 in nude mice; assay type: functional
How it was run: (§2)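 GXF 97 xenograft grown subcutaneously in nude mice for 24 days, then randomized; ip dosing began 1 day later, given on days 1-4, with 4-5 mice per group. Read-out is mean relative body weight change of treated divided by mean relative body weight change of controls, in %.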

[3] = test system: Mus musculus; assay: Mean relative body weight change of treated / mean relative body weight change of control when compound (6 mg/kg/day) administered to inhibit growth of human tumor xenograft GXF 97 was reported at day 14 in nude mice; assay type: functional; how it was run: as §2
[4] = test system: WiDr; assay: In vitro antitumor activity against WiDr colon carcinoma tumor cell line was determined; assay type: functional; conditions: Homo sapiens, read-out: ID50 (the source's name)
How it was run: (§3)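 Cell growth inhibition in vitro measured by the PIT method, with mitomycin C as positive reference.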

[5] = test system: Mus musculus; assay: Percent T/C ([…]) for antitumor activity against P388 Leukemia in CD2 mice at fractioned dose treatment of 2.5 mg/kg; assay type: functional; how it was run: as §1
[6] = test system: Mus musculus; assay: Median survival time in days for antitumor activity against P388 Leukemia in CD2 mice at single dose treatment of 8 mg/Kg
[7] = test system: Mus musculus; assay: Ability of intraperitoneally administered compound (6 mg/kg/day) to inhibit growth of human tumor xenograft GXF 97 was assessed on day 21 in nude mice; assay type: functional
How it was run: (§4)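 GXF 97 human gastric xenograft grown subcutaneously in nude mice for 24 days, then randomized; dosing began 1 day later as ip injections on days 1-4. Groups had 4-5 mice. Tumor length and width were measured. %T/C = median relative tumor size of treated / median relative tumor size of controls.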

[8] = test system: Mus musculus; assay: Mean relative body weight change of treated / mean relative body weight change of control when compound (6 mg/kg/day) administered to inhibit growth of human tumor xenograft GXF 97 was reported at day 21 in nude mice; assay type: functional; how it was run: as §2
[9] = test system: Mus musculus; assay: Percent inhibition of compound (10 mg/Kg) was evaluated in vivo for antitumor activity against MAC 13 in female NMRI mice on day 2; assay type: functional
How it was run: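 MAC 13 in female NMRI mice. Drugs were given in arachis oil BP by ip route on day 2 or day 29. % inhibition was derived from treated/untreated control tumor weight (volume); a negative value indicates stimulation.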

[10] = test system: Mus musculus; assay: Ability of intraperitoneally administered compound (6 mg/kg/day) to inhibit growth of human tumor xenograft GXF 97 was assessed on day 28 in nude mice; assay type: functional; how it was run: as §4
[11] = test system: Mus musculus; assay: Compound (12.5 mg/Kg) was evaluated in vivo for antitumor activity against MAC 16 in female NMRI mice on day 12 and ratio of tumor weight of treated to that of control was determined; assay type: functional
[12] = test system: Mus musculus; assay: Percentage change in body weight [(day 6 - day 1)/ day 1] for antitumor activity against P388 Leukemia in CD2 mice at fractioned dose treatment of 2.5 mg/kg; assay type: functional; how it was run: as §1
[13] = test system: Mus musculus; assay: Body wieght treated/body weight untreated controls of compound (12.5 mg/kg) was evaluated in vivo for antitumor activity against MAC 16 in female NMRI mice on day 12; assay type: functional
[14] = test system: Mus musculus; assay: Percent T/C ([…]) for antitumor activity against P388 Leukemia in CD2 mice at a single dose treatment of 6 mg/kg; assay type: functional
How it was run: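 P388 leukemia mice given a single intraperitoneal injection. Median survival time (days) and body weight change were recorded. %T/C was derived from the survival of treated versus control mice.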

[15] = test system: Mus musculus; assay: Median survival time in days for antitumor activity against P388 Leukemia in CD2 mice at a single dose treatment of 6 mg/kg; assay type: functional
How it was run: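 P388 leukemia-bearing mice were given one intraperitoneal injection. The read-out was median survival time in days, reported alongside %T/C and % body weight change.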

[16] = test system: L1210; assay: In vitro antitumor activity against L1210 lymphocytic leukemia tumor cell line was determined; assay type: functional; conditions: Mus musculus, read-out: ID50 (the source's name)
How it was run: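 Inhibition of L1210 leukemia colony formation in vitro, with mitomycin C as positive reference.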

[17] = test system: Mus musculus; assay: Percent change in body weight [(day 6 - day 1)/ day 1] when P388 Leukemic CD2 mice were treated with a compound (6 mg/kg); assay type: functional
[18] = test system: Mus musculus; assay: Compound (10 mg/Kg) was evaluated in vivo for antitumor activity against MAC 13 in female NMRI mice on day 2 and ratio of tumor weight of treated to that of control was determined
[19] = test system: A204; assay: In vitro antitumor activity against A204 rhabdomyosarcoma tumor cell line was determined; assay type: functional; conditions: Homo sapiens, read-out: ID50 (the source's name); how it was run: as §3
[20] = test system: Mus musculus; assay: Relative tumor size on day 28 was reported when compound (6 mg/kg/day) administered to inhibit growth of human tumor xenograft GXF 97 in nude mice; assay type: functional
How it was run: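 GXF 97 human gastric xenograft grown subcutaneously in nude mice for 24 days, then mice randomized; treatment began 1 day later. Fractioned ip injections on days 1-4, or single iv injection on day 1; 4-5 mice per group. Tumor size from length and width; relative tumor size (% of controls) read at day 28.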

[21] = test system: Mus musculus; assay: Body wieght treated/body weight untreated controls of compound (12.5 mg/kg) was evaluated in vivo for antitumor activity against MAC 16 in female NMRI mice on day 4; assay type: functional
[22] = test system: Mus musculus; assay: Median survival time in days for antitumor activity against P388 Leukemia in CD2 mice at fractioned dose treatment of 2.5 mg/kg; assay type: functional
How it was run: (§5)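 P388 leukemia-bearing mice were dosed intraperitoneally once daily for 9 consecutive days (fractioned schedule). The read-out was median survival time in days, reported alongside %T/C and % body weight change.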

[23] = test system: Mus musculus; assay: Compound ((12.5 mg/Kg) was evaluated in vivo for antitumor activity against MAC 16 in female NMRI mice on day 4 and ratio of tumor weight of treated to that of control was determined; assay type: functional
[24] = test system: Mus musculus; assay: Ability of intraperitoneally administered compound (6 mg/kg/day) to inhibit growth of human tumor xenograft GXF 97 was assessed on day 14 in nude mice; assay type: functional; how it was run: as §4
[25] = test system: Mus musculus; assay: Percent T/C ([…]) for antitumor activity against P388 Leukemia in CD2 mice at fractioned dose treatment of 1.5 mg/Kg; assay type: functional; how it was run: as §1
[26] = test system: Mus musculus; assay: Median survival time in days for antitumor activity against P388 Leukemia in CD2 mice at fractioned dose treatment of 1.5 mg/Kg; assay type: functional; how it was run: as §5
[27] = test system: Mus musculus; assay: Percentage change in body weight [(day 6 - day 1)/ day 1] for antitumor activity against P388 Leukemia in CD2 mice at fractioned dose treatment of 8 mg/Kg; assay type: functional; conditions: in the assay text read “single dose treatment” for “fractioned dose treatment”; how it was run: as §1
[28] = test system: Mus musculus; assay: Percent T/C ([…]) for antitumor activity against P388 Leukemia in CD2 mice at fractioned dose treatment of 8 mg/Kg; assay type: functional; conditions: in the assay text read “single dose” for “fractioned dose”; how it was run: as §1

COC1=C(C)C(=O)c2c(c(COC(C)=O)c3n2CCC3OC(C)=O)C1=O (stereo not drawn) was tested, and the BWC [1] was 8.3%, the BWC [2] was 74.1% and the BWC [3] was 71%. For the same compound, the IC50 [4] was 0.01 µg/mL (≈ 0.0277 µM), the T/C [5] was 150% and the MST [6] was 9 days. For the same compound, the T/C [7] was 5.9%, the BWC [8] was 73.5% and the I [9] was 27%. It also gave a T/C [10] of 3.9%, a T/C [11] of 120% and a BWC [12] of 2%. It also gave a BW [13] of 78%, a T/C [14] of 118% and an MST [15] of 13 days. The IC50 [16] was 0.14 µg/mL (≈ 0.387 µM), the BWC [17] was -4.7% and the T/C [18] was 73%. For the same compound, the IC50 [19] was 0.001 µg/mL (≈ 0.00277 µM), the “Relative TS” value [20] was 26.2% and the BW [21] was 105%. The MST [22] was 16.5 days, the T/C [23] was 102% and the T/C [24] was 16.8%. For the same compound, the T/C [25] was 141%, the MST [26] was 15.5 days and the BWC [27] was -7.1%. It also gave a T/C [28] of 82%.
